Shown are actives, neighbours in structure and some others; about 5.2% of the full set was active somewhere.
ZTA counter: blocks Epstein-Barr virus ZTA, an EBNA-1 counter-screen; P03206; ZTA-DNA binding, fluorescence polarization; inhibition, % at 11 µM; actives 0.15% (n = 320,000); AID 2234; in the data active means inhibition above about 33%
Target sequence (P03206 whole entry, looked up): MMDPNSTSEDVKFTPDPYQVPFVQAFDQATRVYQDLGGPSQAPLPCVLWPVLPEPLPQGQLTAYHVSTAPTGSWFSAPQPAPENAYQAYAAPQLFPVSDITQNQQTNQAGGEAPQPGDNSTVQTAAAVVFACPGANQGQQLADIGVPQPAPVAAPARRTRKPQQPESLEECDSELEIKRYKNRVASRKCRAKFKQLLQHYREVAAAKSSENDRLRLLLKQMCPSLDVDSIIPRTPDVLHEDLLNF
EBNA-1 inhibitor: blocks EBNA-1 binding to DNA. EBNA-1 DNA binding, fluorescence polarization. inhibition, % at 14.8 µM. actives 0.34% (n = 300,000). AID 1950; in the data active means inhibition above about 28%
core dimer inh: blocks dimerization of HCV core protein; TR-FRET GST/Flag-core106 dimerization, 1536-well; inhibition, % at 5 µM; actives 0.33% (n = 300,000); AID 1899;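 active means inhibition above the mean of all tested compounds plus 3 SD, set per screening campaign, cut at about 45% in these data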
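Assay system: GST-tagged and Flag-tagged HCV core protein residues 1-106 / Times: compound-protein-antibody incubation 4 h at 22.5 °C / Signal: time-resolved FRET, ex 340 nm, em 617 and 671 nm / Evaluation: % inhibition based on acceptor/donor emission ratio / Benchmarks: wells lacking GST-core106 and wells with excess unlabelled core106 / Repeats: singlicate, one well per compound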
ALR inh: blocks human ALR sulfhydryl oxidase activity | P55789 | purified ALR, DTT oxidation, H2O2 HRP-luminol luminescence | inhibition, % (no concentration beside the values) | actives 3.8% (n = 290,000);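 active means mean replicate inhibition above about 79%, with every replicate also reaching it, limit read from the data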
Target sequence (P55789 whole entry, looked up): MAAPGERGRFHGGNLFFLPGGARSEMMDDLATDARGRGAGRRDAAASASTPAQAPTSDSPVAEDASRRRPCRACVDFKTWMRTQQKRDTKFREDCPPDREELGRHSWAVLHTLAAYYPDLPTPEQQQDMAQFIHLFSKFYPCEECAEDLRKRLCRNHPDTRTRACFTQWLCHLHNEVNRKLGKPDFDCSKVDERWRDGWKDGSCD
PfM18AAP inh: blocks P. falciparum M18 aspartyl aminopeptidase | recombinant PfM18AAP, H-Glu-NHMec fluorogenic cleavage | actives 1.2% (n = 290,000) | inhibition, % at 7.35 µM;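 active means inhibition above the campaign mean inhibition over all tested compounds plus 3 SD, cut at about 28% in these data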
HCV NS3 hel inh: HCV NS3 helicase inhibition. inhibition, % at 10.9 µM. NS3 helicase DNA unwinding, Cy5 molecular beacon fluorescence. actives 0.56% (n = 290,000);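 active means inhibition above the mean of all tested compounds plus 3 SD, set per campaign, cut at about 35% in these data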
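System: Hepatitis C virus NS3 helicase domain fragment enzyme | Reagent: Annealed dual-labelled DNA beacon duplex, ATP-started | Compound dosing: 10.9 µM single point, 0.8% DMSO | Incubation: 1 h reaction at 25 °C, ATP-initiated | Technique: Cy5 fluorescence | Evaluation: Percent inhibition from t60/t0 fluorescence ratio | Benchmarks: Low DMSO, high thioflavine S at 110 µM | Replication: Singlicate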
EBNA-1 inh conf: EBNA-1 (EBV) inhibition, confirmation | AID 2292 | shares compounds with EBNA-1 inhibitor | inhibition, % at 14.8 µM | actives 35% (n = 830) | Recombinant EBNA-1 DBD, Cy5-DNA fluorescence polarization;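 active means mean inhibition across replicates above a set limit taken from the earlier primary screen, cut at about 28% in these data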
ZTA DNA inh trip: counter-screen for EBNA-1 inhibitors: Epstein-Barr virus ZTA inhibitors, triplicate. shares compounds with EBNA-1 inhibitor. Zta-ZRE DNA binding, Cy5 fluorescence polarization. inhibition, % at 11.1 µM. 830 tested, under 10 active. AID 2328;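 active means mean inhibition over triplicates above a set limit taken from the primary EBNA-1 screen, cut at about 37% in these data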;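 further: purified full length Zta protein with Cy5 labeled ZRE DNA probe; inhibitors lower polarization by freeing the labeled DNA probe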
Hits are given with their value; . = inactive; ? = inconclusive; / = no result given.

SMILES	ZTA counter	EBNA-1 inhibitor	core dimer inh	ALR inh	PfM18AAP inh	HCV NS3 hel inh	EBNA-1 inh conf	ZTA DNA inh trip
CCN(CC)c1ccc(NC(=O)CSc2nc3ccccc3c(=O)[nH]2)cc1	.	.	.	?	.	.	/	/
Cc1cc(C)n(-c2ccc(Cl)c(C(=O)OCC(N)=O)n2)n1	.	36.5	.	.	.	.	.	.
O=C(NCCc1ccccn1)c1nc(Cn2ccc([N+](=O)[O-])n2)no1	.	.	.	.	.	.	/	/
CCOc1cc(C(=O)OCC(=O)c2c(N)n(C)c(=O)n(C)c2=O)cc(OCC)c1OCC	.	76	.	/	.	.	61	.
Cc1nnc(-c2ccc(Cl)cc2)[nH]c1=O	.	.	.	.	.	.	/	/
COc1ccccc1/C=C/C(=O)OCC(=O)c1c(N)n(C)c(=O)n(C)c1=O	.	48	.	.	.	.	.	.
CC(C)(CNC(=O)c1ccc(-c2ccccc2Cl)o1)N1CCOCC1	.	.	.	.	/	/	/	/
NC(=O)C[N+]1(CC#CC(O)(c2ccccc2)c2ccccc2)CCCC1	.	128	.	.	.	.	.	.
COC(=O)c1ccc(NC(=O)CSc2nc3ccccc3c(=O)[nH]2)cc1	.	.	.	.	.	.	/	/
Cc1ccc(N2CCN(S(=O)(=O)N3CCCCC3)CC2)cc1C	.	.	.	.	.	.	/	/
CC(/C=C1\SC(=S)N(CCC(=O)Nc2ccc(O)cc2)C1=O)=C\c1ccccc1	.	34	.	.	.	.	.	.
C=CCN1CCc2nc(N)sc2CC1	/	/	/	/	.	.	/	/
CCOc1ccc(/C=N/NC(=O)C(=O)NCc2ccco2)cc1	.	34	.	.	.	.	.	.
Cc1cc(C)c2c(-n3cccc3)c(C(=O)NNS(=O)(=O)c3ccc(Cl)cc3)sc2n1	.	30	.	/	.	.	.	.
Cc1ccc(C(=O)CSc2nnc(-c3cccs3)n2C)o1	.	.	.	.	.	.	/	/
NC(N)=NN=C1CCC(c2ccccc2)CC1 (centres undefined)	.	.	.	.	.	.	/	/
N#C/C(=C\c1cn(Cc2ccccc2F)c2ccccc12)C(=O)NCc1ccco1	.	62	.	.	.	.	57	.
COc1cc2c(cc1OC)C(C)N(C(=O)CCc1c[nH]c3ccccc13)CC2 (centres undefined)	.	.	.	.	.	.	/	/
CNC(=O)CSc1nnc(-c2ccccc2)n1C	.	.	.	.	.	.	/	/
Cc1cc(C(=O)OCC(=O)c2c(N)n(C)c(=O)n(C)c2=O)c(C)n1-c1ccccc1	.	41	.	/	.	.	82	.
COc1ccccc1NS(=O)(=O)c1cccc(-n2c(O)c(C=Nc3ccccc3C(=O)O)c3ccccc3c2=O)c1	.	36.2	.	/	.	.	.	.
CC1(C)C2CC[C@]3(C)C(CC=C4[C@@H]5C[C@@](C)(CO)[C@@H](O)C[C@]56C[C@@H](OC6=O)[C@]43C)[C@@]2(C)CC[C@@H]1O (some centres undefined)	.	.	.	.	/	/	/	/
O=C(CSc1n[nH]c(=O)[nH]c1=O)NC1CC1	.	59	.	/	.	.	.	.
O=S(=O)(Nc1nc2ccccc2nc1Nc1cccc(S(=O)(=O)N2CCCCC2)c1)c1ccccc1	.	37	.	.	.	.	.	.
COc1ccc(N2CCN(S(=O)(=O)CCNC(=O)/C=C/c3ccc4c(c3)OCO4)CC2)cc1	.	.	.	.	/	/	/	/
CCOC(=O)C1(Cc2cccc(OC)c2)CCN(C/C=C/c2ccc(OC)cc2)CC1	.	.	.	.	.	.	/	/
CC(=O)c1cn(N2CCCCC2)c(=O)[nH]c1=O	.	.	.	.	.	.	/	/
CC(=O)c1cccc(NC(=O)c2ccc(-c3ccccc3[N+](=O)[O-])o2)c1	.	36	.	.	.	.	.	.
